In the library only some 5.9% were active in any assay of this set; here they are far more common.
T cruzi growth-1: T. cruzi intracellular proliferation inhibitors, primary screen, cell-based, beta-gal Tulahuen parasites, NIH3T3 host, luminescence | T. cruzi beta-gal in NIH3T3, GalScreen luminescence, 90 h | inhibition, % at 8.34 µM | AID 624255, 2012 | actives 5.9% (n = 77,000);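 active = mean inhibition above about 93%, with at least 55% of replicates each passing it, limit read from the data, passing the limit was not always enough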
GASC1 inh: inhibitors of GASC-1 (KDM4C) histone demethylase, primary screen, biochemical, single concentration HTS. inhibition, % at 12.5 µM. actives 0.15% (n = 96,000). Lysine-specific demethylase 4C (Homo sapiens), Q9H3R0. AID 720574, 2013. GST-KDM4C 2-372, H3K9me3 peptide, LANCE TR-FRET;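 active = mean replicate inhibition above about 25%, with at least 55% of replicates also reaching it, limit read from the data, passing the limit was not always enough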
Target sequence (Q9H3R0 2-372 limits assumed): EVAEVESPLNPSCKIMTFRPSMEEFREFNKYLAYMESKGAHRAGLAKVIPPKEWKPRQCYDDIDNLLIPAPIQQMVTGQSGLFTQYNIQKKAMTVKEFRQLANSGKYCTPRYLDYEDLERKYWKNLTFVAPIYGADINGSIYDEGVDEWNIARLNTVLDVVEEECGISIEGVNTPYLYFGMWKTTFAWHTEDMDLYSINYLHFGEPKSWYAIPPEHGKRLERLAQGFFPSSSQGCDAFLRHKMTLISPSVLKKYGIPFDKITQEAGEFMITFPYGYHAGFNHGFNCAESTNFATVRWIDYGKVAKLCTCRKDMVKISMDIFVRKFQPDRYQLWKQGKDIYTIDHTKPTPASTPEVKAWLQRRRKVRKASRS
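System: N-terminal GST-fused human GASC-1 (KDM4C) fragment, residues 2-372; amount: enzyme final amount 10 nM; incubation: reaction 30 min RT, detection step 1 h RT; medium: HEPES buffer, pH 7.5, plus ascorbate; technique: LANCE TR-FRET, Eu antibody, ULight-streptavidin, EDTA, ex 340 nm, em 618/671 nm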
Pf Dd2 inh: P. falciparum Dd2 growth inhibitors, primary screen, SYBR Green fluorescence, single dose replicates; actives 2.3% (n = 94,000); 72 h; active compounds read low; activity change, % at 10 µM; in the data active = activity change below about -80%
IDH1 R132H inh: inhibitors of IDH1 R132H reductase, primary screen, biochemical, plate reader, single point. diaphorase/resazurin fluorescence, 60 min. inhibition, % at 10 µM. actives 0.18% (n = 70,000). AID 624101, 2012; in the data active = inhibition above about 34%;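 note: 0% = DMSO and 100% = no enzyme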
T cruzi growth-2: T. cruzi intracellular proliferation inhibitors, confirmation, cell-based, NIH3T3 host, beta-gal parasite, luminescence, cherry-pick; shares compounds with T cruzi growth-1; T. cruzi beta-gal in NIH3T3, GalScreen luminescence, 90 h; inhibition, % at 8.35 µM; actives 72% (n = 5,600); AID 651739, 2012;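 active = mean replicate inhibition above about 95% and at least 55% of replicates individually reaching it, limit read from the data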
T cruzi growth-3: inhibitors of intracellular T. cruzi replication, confirmation, NIH3T3 host cells, beta-gal parasites, cherry-pick, set 2. shares compounds with T cruzi growth-1. T. cruzi beta-gal in NIH3T3, GalScreen luminescence, 90 h. inhibition, % at 2.09 µM. actives 21% (n = 5,600). AID 651740, 2012;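 active = mean inhibition above about 95%, with at least 55% of replicates also reaching it, limit read from the data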;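 note: plate controls were neutral control median for no effect and positive control median for full effect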
3T3 cytotox: cytotoxicity in mouse NIH/3T3 fibroblasts, confirmation, cytotoxicity control for T. cruzi proliferation inhibitor project, cell-based, cherry-pick, single point; shares compounds with T cruzi growth-1; NIH/3T3 viability, CellTiter-Glo ATP luminescence, 90 h; cytotoxicity (signal decrease), % at 8.35 µM; actives 14% (n = 5,600); AID 651742, 2012;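 active = mean signal decrease across replicates above about 35% based on untreated-well scatter, with enough replicates individually passing, limit read from the data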;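 note: 0% = median of neutral control wells and 100% = median of positive control wells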
NIH3T3 tox 2: NIH/3T3 fibroblast cytotoxicity, confirmation, cytotoxicity control, cell-based, cherry-pick, single point, set 2. NIH/3T3 viability, CellTiter-Glo ATP luminescence, 90 h. inhibition, % at 24.9 µM. AID 651744, 2012. shares compounds with T cruzi growth-1. actives 56% (n = 5,600);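 active = mean loss of cell viability signal at or above a set limit, and enough replicates individually reaching it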;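 note: 0% = median of neutral control wells and 100% = median of positive control wells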
* hit, by the source's call; ? = inconclusive; . = no result given; ! = repeats disagree.

SMILES	T cruzi growth-1	GASC1 inh	Pf Dd2 inh	IDH1 R132H inh	T cruzi growth-2	T cruzi growth-3	3T3 cytotox	NIH3T3 tox 2
Cn1c(SCC(=O)Nc2ccc(Oc3ccccc3)cc2)nnc1-c1ccc([N+](=O)[O-])cc1	.	.	.	0	.	.	.	.
COc1ccc(S(=O)(=O)N(C)C[C@@H]2OCCCC[C@@H](C)Oc3ccc(NC(=O)C4CCCCC4)cc3C(=O)N([C@@H](C)CO)C[C@H]2C)cc1	106*	0	-69	1	107*	40	9	21
C[C@H]1CN([C@@H](C)CO)C(=O)c2cc(-c3ccc(C#N)cc3)cnc2O[C@@H]1CN(C)C(=O)Nc1ccccc1	39	-1	-13	-1	.	.	.	.
C[C@@H]1CN([C@@H](C)CO)S(=O)(=O)c2ccc(C#Cc3ccccc3)cc2O[C@@H]1CN(C)C(=O)Nc1ccc2c(c1)OCO2	131*	9	?	-1	107*	?	20	30*
O=C(C1CCCC1)N1CCCCN2[C@H](C1)[C@@H](c1ccc(C#CC3CC3)cc1)[C@@H]2CO	84	.	28	.	.	.	.	.
C[C@@H]1CN([C@H](C)CO)C(=O)c2cc(/C=C/c3ccccc3)cnc2O[C@@H]1CN(C)Cc1ccc2c(c1)OCO2	86*	14	-59	0	109*	67	21	102*
C[C@@H]1CCCCO[C@@H](CN(C)S(=O)(=O)c2ccc(Cl)cc2)[C@H](C)CN([C@H](C)CO)C(=O)c2cc(NS(=O)(=O)c3ccc(F)cc3)ccc2O1	61	1	-60	0	.	.	.	.
O=C(NCC[C@@H]1CC[C@H](NS(=O)(=O)Cc2ccccc2)[C@@H](CO)O1)C1CCOCC1	-26	3	11	0	.	.	.	.
CCC(=O)Nc1ccc2c(c1)C(=O)N(C)C[C@H](OC)[C@H](C)CN(Cc1ccccc1)[C@H](C)CO2	-24	0	-14	0	.	.	.	.
COCC#Cc1ccc([C@@H]2[C@@H](CO)N3CCCCN(S(=O)(=O)c4ccccc4F)C[C@H]23)cc1	87	.	-53	.	.	.	.	.
CCC(=O)N[C@@H]1C=C[C@H](CC(=O)NCC2CCCCC2)O[C@@H]1CO	82	2	-11	-1	.	.	.	.
Cc1noc(C)c1S(=O)(=O)Nc1ccc2c(c1)C(=O)N([C@@H](C)CO)C[C@H](C)[C@@H](CN(C)C(=O)Nc1ccc(C(F)(F)F)cc1)OCCCC[C@H](C)O2	125*	0	-77	3	95*	111*	5	63*
N[C@@H]1CC[C@@H](CCn2cc(-c3cccc(F)c3)nn2)O[C@H]1CO	13	0	-13	0	.	.	.	.
O=S(=O)(c1ccccc1)N1CCCCN2[C@H](CO)[C@H](c3ccc(-c4ccccc4F)cc3)[C@@H]2C1	103*	1	20	.	106*	84	-9	42*
CCCNC(=O)N1[C@H](C#N)[C@H](c2ccc(C#Cc3ccc(F)cc3)cc2)[C@@H]1CO	?	-1	-87*	.	101*	112*	-24	-1
C[C@H](CO)N1C[C@H](C)[C@@H](CN(C)Cc2ccccc2)Oc2cc(-c3ccncc3)ccc2S1(=O)=O	117*	5	-69	.	99*	103*	71*	76*
CCCC#Cc1ccc2c(c1)O[C@H](CN(C)C(=O)Nc1ccccc1F)[C@H](C)CN([C@H](C)CO)S2(=O)=O	.	-1	-60	.	.	.	.	.
C[C@H](CO)N1C[C@H](C)[C@H](CN(C)C(=O)Nc2ccc(C(F)(F)F)cc2)Oc2c(NC(=O)c3ccc(-c4nccs4)cc3)cccc2C1=O	116*	-5	-44	.	102*	72	31	84*
C[C@H](CO)N1C[C@H](C)[C@H](CN(C)C(=O)Nc2ccc3c(c2)OCO3)OCCCC[C@H](C)Oc2ccc(NC(=O)Nc3ccc(C(F)(F)F)cc3)cc2C1=O	98*	-2	-60	0	101*	110*	-11	0
Cc1ccccc1S(=O)(=O)N1C[C@@H](O)COC[C@@H]2O[C@H](CC(=O)N3CCN(C)CC3)CC[C@H]21	?	-3	.	.	-27	-15	-5	2
C[C@H](NC(=O)C[C@H]1C[C@H]2c3cc(NC(=O)C4CCOCC4)ccc3O[C@H]2[C@@H](CO)O1)c1ccccc1	-2	-2	23	-1	.	.	.	.
Cc1ccc(S(=O)(=O)N[C@@H]2CC[C@H](CC(=O)NCCCN(C)C)O[C@@H]2CO)cc1	-2	2	10	0	.	.	.	.
O=C(c1ccccn1)N1CC[C@@H]2[C@H](CO)Nc3ccc(C#Cc4cccnc4)cc3[C@@H]21	?	2	-54	.	30	24	12	?
CN1c2ccc(-c3ccccc3F)cc2[C@@H]2[C@@H](CCN2C(=O)c2ccccn2)[C@H]1CO	116*	1	-54	.	106*	55	-1	24
CCN1[C@@H]2Cn3c(ccc(C4=CCCCC4)c3=O)[C@H]1[C@@H](C(=O)NCCc1ccncc1)[C@@H]2CO	99*	1	0	.	-20	0	-27	-27
CN(c1cccc(NC(=O)c2ccc(Cl)c(S(=O)(=O)N3CCOCC3)c2)c1)S(C)(=O)=O	.	.	.	0	.	.	.	.
C[C@@H]1CCCCO[C@H](CN(C)S(C)(=O)=O)[C@H](C)CN([C@@H](C)CO)C(=O)c2cc(NC(=O)c3ccccc3)ccc2O1	17	-1	-57	0	.	.	.	.
COc1ccc2c3c(n(C)c2c1)[C@@H](CO)N(Cc1ccccc1)CC31CN(S(=O)(=O)c2ccc(C)cc2)C1	.	.	-31	.	.	.	.	.
C[C@H]1CN([C@@H](C)CO)S(=O)(=O)c2ccc(C#CCC3CCCC3)cc2O[C@H]1CN(C)C(=O)CN(C)C	107	-1	-69	0	.	.	.	.

Bioassay records (PubChem)
